Reference: ChEMBL document CHEMBL1123669 (J Med Chem, 1987)

Key:
Phosphodiesterase 3 [1] = biological target: T1, Phosphodiesterase 3 (Homo sapiens, UniProt Q14432+Q13370); experiment: Inhibition of human platelet cAMP phosphodiesterase at 10e-4 M
Homo sapiens = species on record: Homo sapiens; experiment: Inhibition of ADP-induced platelet aggregation; format: functional
Method in brief: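 Human citrated PRP (200g, 15 min, room temperature), aspirin-free donors. Compound in DMF or Me2SO preincubated 5 min with stirred PRP at 37 °C. Aggregation induced by 5 μM ADP, followed turbidimetrically. Repeated at least twice with different donors; IC50 graphical.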

Rattus norvegicus [2] = species on record: Rattus norvegicus; experiment: Inhibition of rat heart cAMP phosphodiesterase (weak partial inhibition)
Phosphodiesterase 3 [3] = biological target: T1, Phosphodiesterase 3; experiment: In vitro inhibition of cyclic AMP phosphodiesterase from human platelets.
Rattus norvegicus [4] = species on record: Rattus norvegicus; experiment: Inhibition of rat heart cAMP phosphodiesterase

| SMILES | IC50 (Phosphodiesterase 3 [1]) | IC50 (Homo sapiens) | IC25 (Rattus norvegicus [2]) | IC50 (Phosphodiesterase 3 [3]) | IC25 (Rattus norvegicus [4]) |
| --- | --- | --- | --- | --- | --- |
| COc1ccc2c(c1)CNC(=O)N2 | 35000 nM |  |  |  |  |
| O=C1CN2Cc3c(ccc(Cl)c3Cl)N=C2N1 [ANAGRELIDE] |  | 2600 nM | > 100000 nM |  |  |
| COc1ccc2c(c1)COC(=O)N2 |  |  |  | 100000 nM |  |
| CN(C(=O)CCCOc1ccc2c(c1)OCC(=O)N2)C1CCCCC1 |  |  |  | 3400 nM | 1300 nM |
| CN(C(=O)CCCOc1ccc2[nH]c(=O)ccc2c1)C1CCCCC1 [CILOSTAMIDE] |  | 1900 nM |  |  | 700 nM |
| CN(C(=O)CCCOc1ccc2c(c1)SCC(=O)N2)C1CCCCC1 |  |  |  | 1800 nM | 1400 nM |
| COc1ccc2nc(O)sc2c1 |  |  |  | 21000 nM |  |
| CN(C(=O)CCCOc1ccc2c(c1)CCC(=O)N2)C1CCCCC1 |  |  |  | 1350 nM | 1500 nM |
| CN(C(=O)CCCOc1ccc2[nH]c(=O)[nH]c(=O)c2c1)C1CCCCC1 |  |  |  | 1150 nM | 1300 nM |
| COc1ccc2c(c1)CN1CC(=O)NC1=N2 |  | 4000 nM |  | 1500 nM |  |
| CN(C(=O)CCCOc1ccc2c(c1)CN1CC(=O)NC1=N2)C1CCCCC1 [LIXAZINONE] |  | 110 nM |  | 10 nM | 600 nM |
| COc1ccc2c(c1)CSC(=O)N2 |  |  |  | 13000 nM |  |
| CN(C(=O)CCCOc1ccc2c(c1)CSC(=O)N2)C1CCCCC1 |  |  |  | 190 nM | 380 nM |
| CN(C(=O)CCCOc1ccc2[nH]c(=O)oc(=O)c2c1)C1CCCCC1 |  |  |  | 4400 nM | > 30000 nM |
| CCCCCCOc1ccc2c(c1)CN1CC(=O)NC1=N2 |  | 62000 nM |  | 290 nM | 320 nM |
| CN(C(=O)CCCOc1ccc2c(c1)CNC(=O)N2)C1CCCCC1 |  |  |  | 1300 nM | 880 nM |
| CN(C(=O)CCCOc1ccc2c(c1)COC(=O)N2)C1CCCCC1 |  |  |  | 1150 nM | 1000 nM |
| CN(C(=O)CCCOc1ccc2c(c1)C(=O)NCC(=O)N2)C1CCCCC1 |  |  |  | 3600 nM | 50000 nM |
| CN(C(=O)CCCOc1ccc2nc(O)sc2c1)C1CCCCC1 |  |  |  | 10000 nM | > 10000 nM |
